This is a sample that favours compounds with a hit; in the whole collection about 10% have one here.
Lmaj promast: Leishmania major promastigote growth inhibition; 200,000 compounds, 9% hits; inhibition, % at 10 µM; Leishmania major promastigotes, resazurin fluorescence viability; in the data active = inhibition above about 50%;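 also: promastigotes grown with compound for 44 hours at 28 °C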
WT yeast gro inh: growth inhibition of WT yeast, mitochondrial fusion screen | mitochondrial fusion phenotypic screen, WT strain | inhibition, % at 10 µM | 190,000 compounds, 2.1% hits | AID 1362; in the data active = inhibition above about 58%; tested in S. cerevisiae
PMI activator: phosphomannose isomerase (human) activation | P34949 | purified human PMI, coupled resazurin fluorescence, 20 min; active compounds read high; 1 = vehicle control, 0 substrate-free wells | activation factor at 20 µM | 190,000 compounds, 0.005% hits;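 active = activation factor of 2 or more at 20 µM, relative to plate controls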
Target sequence (P34949 whole entry, looked up): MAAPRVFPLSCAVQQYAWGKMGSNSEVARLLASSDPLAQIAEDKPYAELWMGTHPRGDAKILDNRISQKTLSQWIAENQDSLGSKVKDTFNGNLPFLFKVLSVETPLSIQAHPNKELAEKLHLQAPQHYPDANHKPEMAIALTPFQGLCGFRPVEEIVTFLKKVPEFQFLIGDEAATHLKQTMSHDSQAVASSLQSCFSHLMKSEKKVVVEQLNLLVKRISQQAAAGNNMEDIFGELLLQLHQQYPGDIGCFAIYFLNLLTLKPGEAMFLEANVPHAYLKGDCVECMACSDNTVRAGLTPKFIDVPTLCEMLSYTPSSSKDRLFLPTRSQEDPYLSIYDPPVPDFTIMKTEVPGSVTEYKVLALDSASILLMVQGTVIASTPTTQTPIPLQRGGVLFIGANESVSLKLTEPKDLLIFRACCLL
PMI act hi M6P: PMI (human) activation, high substrate | P34949 | coupled PMI enzyme assay, resazurin fluorescence, 20 min; active compounds read high; 1 = untreated enzyme, 0 = substrate-free blank | activation factor at 20 µM | 190,000 compounds, 0.34% hits | AID 1216;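 active = activation factor of 2 or more at 20 µM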
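Material: human phosphomannose isomerase with PGI, G6PDH, diaphorase coupling enzymes / Reagent: Man-6-P substrate 1.0 mM / Dosing: single compound dose of 20 µM, 1% DMSO final / Incubation: enzyme reaction with compound 20 min at room temperature / Signal: resorufin fluorescence (Ex 544/Em 590 nm) from resazurin via diaphorase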
Diaph act CS: diaphorase activation or chemical reduction counter-screen | 190,000 compounds, 0.005% hits | AID 1229 | Diaphorase/resazurin coupled assay, resorufin fluorescence, 16 min; active compounds read high; 1 = vehicle wells, 0 = NADH-free wells | activation factor at 20 µM;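 active = diaphorase activity raised at least twofold by the compound at 20 µM; inactive = activation factor below 2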
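System – purified diaphorase enzyme from Clostridium kluyveri · Input – enzyme 0.07 U/mL final · Also added – final NADH 0.114 mM, resazurin 0.1 mM · Measured by – fluorescence of resorufin, 544 nm excitation, 590 nm emission · Timing – 16 min enzyme reaction, ambient temperature · Measure – resorufin increase flagging diaphorase activators or reducers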
* = called active by the depositor.

For CCc1nnc(NC(=O)CSc2ncnc3c2cnn3-c2ccc(OC)cc2)s1 the results were Lmaj promast -5.2, WT yeast gro inh -13.9, PMI activator 1, PMI act hi M6P 1 and Diaph act CS 1.
Screening CCOC(=O)CNS(=O)(=O)c1ccc2c3c(cccc13)C(=O)N2CC returned Lmaj promast 1.3, WT yeast gro inh -5.5, PMI activator 1, PMI act hi M6P 0.9 and Diaph act CS 0.9.
Screening CC1CC(C)CN(CCOc2ccc(Cl)cc2Cl)C1 (centres undefined) returned Lmaj promast 96.9*, WT yeast gro inh 57.8, PMI activator 1, PMI act hi M6P 1 and Diaph act CS 0.9.
`CCOC(=O)c1ccc(NC(=S)N(CCCN2CCCCC2)Cc2ccco2)cc1` gave Lmaj promast 92.9*, WT yeast gro inh 9.5, PMI activator 0.9, PMI act hi M6P 1 and Diaph act CS 0.9.
`CC(=O)c1c(C)n(-c2ccccc2)c2ccc(OCC(O)CN3CCOCC3)cc12` (centres undefined) gave Lmaj promast 5.5, WT yeast gro inh 12.8, PMI activator 1, PMI act hi M6P 1 and Diaph act CS 0.9.
For COc1ccccc1NC(=S)N(CCc1nc2cc(C)c(C)cc2[nH]1)Cc1cccnc1 the results were Lmaj promast 57.1*, WT yeast gro inh 8.0, PMI activator 1, PMI act hi M6P 1.1 and Diaph act CS 1.
`COC(=O)c1sccc1NC(=O)C1CCCCC1C(=O)O` (centres undefined) gave Lmaj promast -6.8, WT yeast gro inh 4.7, PMI activator 0.8, PMI act hi M6P 0.9 and Diaph act CS 0.8.
`COc1cc(/C=C\C(=O)NCc2ccc3c(c2)cc(C)n3C)cc(OC)c1OC` gave Lmaj promast 3.6, WT yeast gro inh 9.8, PMI activator 1, PMI act hi M6P 1 and Diaph act CS 0.9.
Screening CCOC(=O)C(NCc1ccccc1)(NC(=O)c1ccccc1)C(F)(F)F (centres undefined) returned Lmaj promast 3.0, WT yeast gro inh 5.9, PMI activator 0.9, PMI act hi M6P 1 and Diaph act CS 0.9.
Screening CC[n+]1c(/C=C/Nc2ccccc2)sc2ccccc21 returned Lmaj promast 98.8*, WT yeast gro inh -1.1, PMI activator 0.8, PMI act hi M6P 1 and Diaph act CS 0.9.
Screening COCCNC(=O)c1cc2c(=O)n3cccc(C)c3nc2n1C returned WT yeast gro inh 17.5, PMI activator 0.9, PMI act hi M6P 0.9 and Diaph act CS 0.9.
CC(C)C(=O)N1CCC(CN=Cc2c(O)n(C3CCCCC3)c(=O)n(C3CCCCC3)c2=O)CC1 was read as Lmaj promast 100.0*, WT yeast gro inh 77.5*, PMI activator 0.8, PMI act hi M6P 0.9 and Diaph act CS 0.7.
Cc1cc([N+](=O)[O-])nn1CCCC(=O)Nc1sc2c(c1C(N)=O)CCC(C)C2 (centres undefined) was read as Lmaj promast 69.4*, WT yeast gro inh 9.1, PMI activator 0.9, PMI act hi M6P 1 and Diaph act CS 1.
Screening CC(OC(=O)c1cc(=O)[nH]c2ccccc12)C(=O)c1ccccc1 (centres undefined) returned Lmaj promast -4.5, WT yeast gro inh -2.3, PMI activator 0.9, PMI act hi M6P 0.9 and Diaph act CS 0.9.
CCCc1ccc(OC(=O)c2ccc(O)cc2Cl)cc1 was read as Lmaj promast 5.4, WT yeast gro inh 71.0, PMI activator 0.9, PMI act hi M6P 0.9 and Diaph act CS 0.8.
`O=C(c1cc(-c2ccccc2)nc2ccccc12)N1CCCc2ccccc21` gave Lmaj promast 29.7, WT yeast gro inh 62.9*, PMI activator 0.9, PMI act hi M6P 0.9 and Diaph act CS 0.8.
CCOC(=O)C1CCN(C/C=C/c2ccccc2OC)CC1 was read as Lmaj promast 77.7*, WT yeast gro inh 1.1, PMI activator 0.9, PMI act hi M6P 1 and Diaph act CS 0.9.
For Cc1onc(-c2ccccc2Cl)c1C(=O)N1CCN(c2nc3ccccc3s2)CC1 the results were Lmaj promast 50.6*, WT yeast gro inh 10.2, PMI activator 0.9, PMI act hi M6P 0.9 and Diaph act CS 1.
Screening Cc1nn(C2CCS(=O)(=O)C2)c(Cl)c1/C=C/C(=O)OCC(=O)Nc1ccccc1[N+](=O)[O-] (centres undefined) returned Lmaj promast -3.0, WT yeast gro inh -11.6, PMI activator 0.8, PMI act hi M6P 0.9 and Diaph act CS 0.9.
Cc1ccc(-c2cc(C(=O)N3CCCc4ccccc43)no2)cc1 was read as Lmaj promast -1.7, WT yeast gro inh 64.4*, PMI activator 1, PMI act hi M6P 1 and Diaph act CS 0.8.
Screening CCC1CSC(Nc2ccc(C(=O)/C=C/c3ccc(Oc4ccccc4)cc3)cc2)=N1 (centres undefined) returned Lmaj promast 58.6*, WT yeast gro inh 28.7, PMI activator 1, PMI act hi M6P 1 and Diaph act CS 1.
`COC(=O)COc1ccc(C)cc1-n1nc2ccccc2n1` gave Lmaj promast -6.2, WT yeast gro inh 73.6*, PMI activator 1, PMI act hi M6P 1 and Diaph act CS 1.
Screening Cc1cc(CNC(=O)CC2C(=O)NCCN2Cc2ccccc2C(F)(F)F)on1 (centres undefined) returned Lmaj promast 8.2, WT yeast gro inh -6.8, PMI activator 1, PMI act hi M6P 0.8 and Diaph act CS 0.8.
`COCCCNCCCOc1ccc(Cl)cc1Br` gave Lmaj promast 87.8*, WT yeast gro inh 8.2, PMI activator 0.9, PMI act hi M6P 1 and Diaph act CS 0.8.
CCOC(=O)C1=C(C)NC(C)=C(C(=O)OCC)C1C was read as Lmaj promast -4.9, WT yeast gro inh -9.2, PMI activator 0.9, PMI act hi M6P 1 and Diaph act CS 0.8.
Screening Cc1ccc(N/C(N)=N/c2nc(C)cc(C)n2)cc1 returned Lmaj promast 17.4, WT yeast gro inh 1.8, PMI activator 1, PMI act hi M6P 0.8 and Diaph act CS 0.9.
COc1ccccc1OCCCCCCN1CCOCC1 was read as Lmaj promast 89.5*, WT yeast gro inh -2.0, PMI activator 1.1, PMI act hi M6P 1.1 and Diaph act CS 1.
For C/C(=N\Nc1nc(Cl)c(Cl)cc1Cl)c1ccc(S(=O)(=O)NCc2ccco2)cc1 the results were Lmaj promast 99.5*, WT yeast gro inh 3.2, PMI activator 1, PMI act hi M6P 0.9 and Diaph act CS 0.8.
Screening CC(NC(=O)Nc1nnc(C(F)(F)F)s1)(C(F)(F)F)C(F)(F)F returned Lmaj promast 42.8, WT yeast gro inh 69.6*, PMI activator 1.1, PMI act hi M6P 1.1 and Diaph act CS 0.9.
Screening COc1cc(CNCCc2ccc(S(N)(=O)=O)cc2)ccc1OCC(=O)N1CCCCC1 returned Lmaj promast -5.9, WT yeast gro inh 1.3, PMI activator 1, PMI act hi M6P 1.1 and Diaph act CS 1.
O=C(Cc1cccc2ccccc12)NCC1CCCO1 (centres undefined) was read as Lmaj promast -3.8, WT yeast gro inh -9.4, PMI activator 1, PMI act hi M6P 1 and Diaph act CS 1.1.
